Experimental data: ChEMBL document CHEMBL5634162, “Cyclohexylalanine-Containing α-Helical Amphipathic Peptide Targets Cardiolipin, Rescuing Mitochondrial Dysfunction in Kidney Injury” (J Med Chem, 2024)
Activity calls are given as the source filed them. Where a SMILES comes first, the peptide text is derived from it. Bridges are numbered along the chain shown (N, C = ends). Roman numbers before positions name the chains, in order. [ ]: non-standard residue; d: D form. The star is where a group is joined. 5TAMRA = CN(C)c1ccc2c(c1)Oc1cc(N(C)C)ccc1C21OC(=O)c2cc(C(=O)*)ccc21; Cha = N[C@@H](CC1CCCCC1)C(=O)O

Key:
[1] = test system: HeLa; experiment: Inhibition of H2O2-induced intracellular ROS level in human HeLa cells at EC50 incubated for […] followed by H2O2 addition measured for 10 mins by H2DCFDA probe based analysis; assay type: functional, cell-based; settings: time 220.0 min
[2] = Drug localization in CCCP-damaged mitochondria of human HeLa cells at 100 nM incubated for 3 hrs by NAO probe based assay; assay type: ADME; settings: 0.1 µM
Summary of the method: (§1)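 HeLa cells given TAMRA-labelled peptide 100 nM for 3 h and cardiolipin stained with NAO (100 nM, 1 h), with or without 20 μM CCCP for 30 min; LysoTracker 50 nM. Confocal images, Pearson r from five independent images (63×) per condition.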

[3] = Drug uptake in CCCP-damaged mitochondria of human HeLa cells at 100 nM by MitoTracker probe based assay; assay type: ADME; settings: 16 min, 0.1 µM, TDE = time-dependent effect
Summary of the method: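 HeLa cells given TAMRA-labelled peptide 100 nM for 3 h with MitoTracker staining; mitochondria damaged with 20 μM CCCP (30 min) or by CCCP during time-lapse confocal imaging. Red/green Pearson r calculated.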

[4] = test system: Mitochondria; experiment: Inhibition of antimycin A-induced mitochondrial ROS generation in human HeLa cells incubated for 190 mins followed by antimycin A addition measured after 90 mins by MitoSOX probe based analysis; assay type: functional; settings: dose lower […], dose upper 10.0 nM
Summary of the method: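 HeLa cells seeded, stained 24 h later with MitoSOX 5 μM for 10 min, washed, HBSS, read on plate reader at 37 °C (Ex/Em 510/580 nm).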

[5] = test system: HeLa; experiment: Induction of antimycin A-reduced ATP production in human HeLa cells incubated for 3 hrs followed by antimycin A addition measured after 3 hrs by luminescence based analysis; assay type: functional, cell-based; settings: dose 10-20 nM, time 6.0 hrs
Summary of the method: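 Cellular ATP measured by luminescence with an ATP detection kit after peptide pretreatment.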

[6] = test system: HeLa; experiment: Induction of H2O2-reduced mitochondrial membrane potential in human HeLa cells incubated for 3 hrs followed by H2O2 addition for 1 hr by fluorescence based analysis; assay type: functional, cell-based; settings: dose 10-30 nM, time 4.0 hrs
Summary of the method: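 HeLa cells given peptide 3 h then 1 mM H2O2 for 1 h; TMRE 600 nM for 15 min, washed, fluorescence read in HBSS at 37 °C (Ex/Em 525/575 nm).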

[7] = Drug localization in cytosol of human HeLa cells at 100 nM incubated for 3 hrs in presence of CCCP by NAO probe based analysis; assay type: ADME, subcellular; settings: 0.1 µM; summary of the method: as §1
[8] = test system: Epithelial cell; experiment: Reversal of H2O2-induced mitochondrial dysfunction in human tubular epithelial cells assessed as increase in OCR level measured for 40 to 60 mins by Seahorse assay; assay type: functional, cell-based; settings: dose 10-50 nM, time 40-60 min
Summary of the method: (§2)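 hTECs were exposed to H2O2 with peptide at 10 or 50 nM (n = 6 per group), then run on a Seahorse XFe96. OCR was read after sequential 2 μM oligomycin, 1 μM FCCP, and 0.5 μM rotenone/antimycin A. ECAR was read after 10 mM glucose, 1 μM oligomycin and 50 mM 2-DG. Glycolytic proton efflux rate was taken as glycoATP production rate.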

[9] = test system: Epithelial cell; experiment: Reversal of H2O2-induced mitochondrial dysfunction in human tubular epithelial cells assessed as increase in ECAR level measured for 40 to 60 mins by Seahorse assay; assay type: functional, cell-based; settings: dose 10-50 nM, time 40-60 min; summary of the method: as §2
[10] = test system: Epithelial cell; experiment: Reversal of H2O2-induced mitochondrial dysfunction in human tubular epithelial cells assessed as increase in glycolytic PER level measured for 40 to 60 mins by Seahorse assay; assay type: functional, cell-based; settings: dose 10-50 nM, time 40-60 min; summary of the method: as §2
[11] = test system: Mus musculus; experiment: Protection against colistin-induced nephrotoxicity in C57BL/6 mouse model assessed as reduction in acute tubular necrosis at 1 mg/kg, ip administered once every other day measured after 7 days by […] analysis; assay type: functional, organism-based; settings: time 7.0 day
Summary of the method: (§3)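 Male C57BL/6 mice, 7 weeks: colistin 20 mg/kg sc daily for 7 days, peptide 1 mg/kg ip once every other day, n = 5 per group. Day-7 kidney sections, citrate antigen retrieval, immunohistochemistry with HRP polymer secondary and hematoxylin counterstain; PAS and Masson's trichrome for damage.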

[12] = test system: Mus musculus; experiment: Protection against colistin-induced nephrotoxicity in C57BL/6 mouse model assessed as reduction in tubular dilation at 1 mg/kg, ip administered once every other day measured after 7 days by […] analysis; assay type: functional, organism-based; settings: time 7.0 day
Summary of the method: (§4)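 Seven-week-old male C57BL/6 mice got colistin 20 mg/kg SC daily for 7 days plus peptide 1 mg/kg intraperitoneally every other day; groups of n = 5 (control, colistin, colistin + peptide). Kidneys were taken at day 7. Cytochrome C was detected by immunohistochemistry (citrate antigen retrieval, HRP-polymer detection, hematoxylin counterstain). Sections were also stained with PAS and Masson's trichrome to score histologic damage and fibrosis.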

[13] = test system: Mus musculus; experiment: Protection against colistin-induced nephrotoxicity in C57BL/6 mouse model assessed as reduction in NGAL level at 1 mg/kg, ip administered once every other day measured after 7 days by IHC analysis; assay type: functional, organism-based; settings: time 7.0 day; summary of the method: as §3
[14] = test system: Mus musculus; experiment: Protection against colistin-induced nephrotoxicity in C57BL/6 mouse model assessed as reduction in 8-OHdG level at 1 mg/kg, ip administered once every other day measured after 7 days by IHC analysis; assay type: functional, organism-based; settings: time 7.0 day; summary of the method: as §3
[15] = test system: Mus musculus; experiment: Protection against colistin-induced nephrotoxicity in C57BL/6 mouse model assessed as reduction in cyt C level at 1 mg/kg, ip administered once every other day measured after 7 days by IHC analysis; assay type: functional, organism-based; settings: time 7.0 day; summary of the method: as §4
[16] = Toxicity in C57BL/6 mouse model of colistin-induced nephrotoxicity assessed as animal survival at 1 mg/kg, ip administered once every other day measured for 7 days; assay type: organism-based; settings: in vivo, 168 h, time 7 day
Summary of the method: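 Male C57BL/6 mice got colistin 20 mg/kg SC daily for 7 days, with peptide 1 mg/kg intraperitoneally every other day; groups of n = 5. Survival was tracked by Kaplan–Meier and compared by log-rank (Mantel–Cox) test.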

[17] = test system: Mus musculus; experiment: Protection against colistin-induced nephrotoxicity in C57BL/6 mouse model assessed as appearance of compact cristae in mitochondria of kidney at 1 mg/kg, ip administered once every other day measured after 7 days by TEM analysis; assay type: functional, organism-based; settings: time 7.0 day
Summary of the method: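 Male C57BL/6 mice, 7 weeks, given colistin 20 mg/kg sc daily for 7 days with peptide 1 mg/kg ip once every other day, n = 5 per group; kidney mitochondria examined by TEM.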

[18] = test system: Epithelial cell; experiment: Reversal of H2O2-induced p21 mRNA level in human tubular epithelial cells at 10 to 100 nM by qPCR analysis; assay type: functional, cell-based; settings: dose 10-100 nM
[19] = test system: Epithelial cell; experiment: Reversal of H2O2-induced IL-18 mRNA level in human tubular epithelial cells at 10 to 100 nM by qPCR analysis; assay type: functional, cell-based; settings: dose 10-100 nM
[20] = test system: Mus musculus; experiment: Protection against […] C57BL/6 mouse model assessed as reduction in serum BUN level at 1 mg/kg, ip administered thrice a week prior to induction of bilateral ischemia-reperfusion injury measured after 6 days; assay type: functional, organism-based; settings: time 6.0 day
[21] = test system: Mus musculus; experiment: Protection against […] C57BL/6 mouse model assessed as reduction in cast formation at 1 mg/kg, ip administered thrice a week prior to induction of bilateral ischemia-reperfusion injury measured after 6 days by IHC analysis; assay type: functional, organism-based; settings: time 6.0 day
[22] = test system: Mus musculus; experiment: Protection against […] C57BL/6 mouse model assessed as increase in SOD-1 mRNA level at 1 mg/kg, ip administered thrice a week prior to induction of bilateral ischemia-reperfusion injury measured after 6 days by qPCR analysis; assay type: functional, organism-based; settings: time 6.0 day
[23] = test system: Mus musculus; experiment: Protection against […] C57BL/6 mouse model assessed as decrease in serum creatinine level at 1 mg/kg, ip measured after 23 hrs; assay type: functional, organism-based

CC(=O)N[C@@H](CC1CCCCC1)C(=O)N[C@H]1CSSC[C@@H](C(=O)N[C@@H](CCCNC(=N)N)C(N)=O)NC(=O)[C@H](CC2CCCCC2)NC(=O)[C@H](CCCNC(=N)N)NC(=O)[C@H](CCCNC(=N)N)NC(=O)[C@H](CC2CCCCC2)NC(=O)[C@H](CC(C)C)NC(=O)[C@H](CCCNC(=N)N)NC(=O)[C@@H](NC(=O)[C@H](CC2CCCCC2)NC(=O)c2ccc3c(c2)C(=O)OC32c3ccc(N(C)C)cc3Oc3cc(N(C)C)ccc32)CSSC[C@@H](C(=O)N[C@@H](CCCNC(=N)N)C(N)=O)NC(=O)[C@H](CC2CCCCC2)NC(=O)[C@H](CCCNC(=N)N)NC(=O)[C@H](CCCNC(=N)N)NC(=O)[C@H](CC2CCCCC2)NC(=O)[C@H](CC(C)C)NC(=O)[C@H](CCCNC(=N)N)NC1=O (I: Ac-[Cha]CRL[Cha]RR[Cha]CR-NH2 / II: 5TAMRA-[Cha]CRL[Cha]RR[Cha]CR-NH2; disulfide I:2-II:9, I:9-II:2)
active: inhibition [1] | inhibition [4] Dose-Dependent Effect | Activity [5] Dose-Dependent Effect | Activity [6] Dose-Dependent Effect | Activity [8] Dose-Dependent Effect | Activity [9] Dose-Dependent Effect | Activity [10] Dose-Dependent Effect | Activity [11] | Activity [12] | Activity [13] | Activity [14] | Activity [15] | Activity [17] | Activity [18] | Activity [19] | Activity [20] | Activity [21] | Activity [22] | Activity [23]
Active: Drug uptake [2] | Drug uptake [7]
Tde: Drug uptake [3]
Non-Toxic: Activity [16]
